NSD2 inh = inhibitors of human histone methyltransferase NSD2; O96028; NSD2 peptide methylation, AlphaScreen, 120 min; inhibition, % at 12.5 µM; actives 0.54% (n = 310,000); AID 743445; in the data active = inhibition above about 50%
UHRF1 MBD2 ctr = human UHRF1 methylated DNA binding inhibitors; UHRF1 binding to methylated oligo, TR-FRET; Q96T88; inhibition, % at 4.4 µM; actives 0.75% (n = 370,000);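 note: UHRF1 SRA domain binding a hemimethylated CpG hairpin DNA probe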
TDP2 inh = TDP2 (human) inhibition, absorbance primary screen. inhibition, % at 12.8 µM. actives 0.34% (n = 370,000). recombinant TDP2, T5PNP hydrolysis, p-nitrophenol absorbance 415 nm. O95551;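 active = inhibition above the mean of all tested compounds plus 3 SD, set per campaign, cut at about 25% in these data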
Target sequence (O95551 whole entry, looked up): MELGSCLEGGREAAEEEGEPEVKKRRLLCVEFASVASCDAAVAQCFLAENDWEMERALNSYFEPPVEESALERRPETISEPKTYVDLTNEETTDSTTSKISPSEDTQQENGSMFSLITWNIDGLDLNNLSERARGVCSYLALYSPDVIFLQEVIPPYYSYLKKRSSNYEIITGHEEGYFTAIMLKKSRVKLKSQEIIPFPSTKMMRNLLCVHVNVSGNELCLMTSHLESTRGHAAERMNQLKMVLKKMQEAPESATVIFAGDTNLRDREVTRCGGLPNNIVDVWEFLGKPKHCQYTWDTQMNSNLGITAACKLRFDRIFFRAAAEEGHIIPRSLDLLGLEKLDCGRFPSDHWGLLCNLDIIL
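Evaluation: % inhibition relative to enzyme-containing and enzyme-free wells. Material: recombinant human TDP2. Benchmarks: enzyme-free and DMSO wells. Timing: enzyme reaction with compound for 2 h at 37 °C. Compound dosing: 12.8 µM only. Measured by: p-Nitrophenol epi absorbance. Reagent: T5PNP substrate at 5 mM, a TopII-DNA adduct mimic. Replication: single well per compound.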
MBD2 inh = inhibitors of human MBD2 binding to methylated oligonucleotide | Q9UBB5 | TR-FRET | inhibition, % at 4.4 µM | actives 0.31% (n = 370,000); in the data active = inhibition above about 13%
LEDGF integ inh = blocks HIV-1 LEDGF/p75-dependent DNA integration; inhibition, % at 3.7 µM; TR-FRET IN-LEDGF/p75 DNA integration, Eu/Cy5; AID 743269; actives 0.64% (n = 370,000);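 active = inhibition above the screen-wide mean plus 3 SD, cut at about 13% in these data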;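 note: signal is the Cy5 over europium emission ratio at 671 and 618 nm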
CASP6 VEID inh = caspase-6 (human) enzyme inhibition; P55212; purified caspase-6, Z-VEID-R110 cleavage fluorescence; inhibition, % at 12.5 µM; actives 0.53% (n = 350,000);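 active = mean inhibition across replicates at least about 35%, with every replicate also reaching that limit, limit read from the data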
Target sequence (P55212 24-179 limits assumed): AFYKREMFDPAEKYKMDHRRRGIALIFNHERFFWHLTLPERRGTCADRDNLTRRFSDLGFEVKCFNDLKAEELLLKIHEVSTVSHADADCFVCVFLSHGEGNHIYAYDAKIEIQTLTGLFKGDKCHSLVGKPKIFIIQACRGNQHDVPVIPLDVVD
Target sequence (P55212 194-293 limits assumed): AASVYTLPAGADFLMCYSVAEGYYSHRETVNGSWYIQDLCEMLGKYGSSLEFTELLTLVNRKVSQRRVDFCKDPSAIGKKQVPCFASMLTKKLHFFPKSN
UHRF1 ctr MBD2 = counter-screen for MBD2 inhibitors: human UHRF1 methylated DNA binding inhibitors; shares compounds with MBD2 inh; UHRF1 binding to methylated oligonucleotide, TR-FRET; actives 25% (n = 1,000); inhibition, % at 4.4 µM; AID 720530;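 note: UHRF1 SRA domain binding a labeled hemimethylated CpG hairpin DNA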
MBD2 DBD conf = confirmation of human MBD2-DBD methylated oligonucleotide binding inhibitors | inhibition, % at 4.4 µM | TR-FRET MBD2-DBD binding to methylated oligonucleotide | AID 720531 | shares compounds with MBD2 inh | actives 26% (n = 1,000); in the data active = inhibition above about 14%
CASP1 counter = selectivity counter-screen: inhibitors of human caspase-1 | AID 743289 | purified caspase-1, Z-YVAD-R110 cleavage fluorescence | 100 tested, under 10 active | activity change, negative = inhibition, % at 35 µM | shares compounds with CASP6 VEID inh;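 active = compounds lowering fluorescence whose fitted half-maximal concentration is no more than twice their top tested dose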
TDP2 inh conf = human TDP2 inhibition, confirmation | AID 743263 | inhibition, % at 12.8 µM | actives 22% (n = 1,100) | recombinant human TDP2, absorbance read-out | shares compounds with TDP2 inh; in the data active = inhibition above about 25%
IN multimer act = counter-screen for LEDGF/p75 integration inhibitors: HIV-1 integrase multimerization activators; shares compounds with LEDGF integ inh; TR-FRET HIV-1 integrase multimerization, biochemical; AID 1053131; actives 17% (n = 2,000); activation, % at 7.7 µM; in the data active = activation above about 8.9%
TR-FRET interf = optically interferes with TR-FRET readout in LEDGF counter-screen; inhibition, % at 7.7 µM; shares compounds with LEDGF integ inh; TR-FRET optical interference counterscreen, HIV-1 IN multimerization; 2,000 tested, under 10 active;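 active = inhibition above the mean over all tested compounds plus 3 SD, which no compound reached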
IN-LEDGF confirm = confirmation of HIV-1 LEDGF/p75-dependent integration inhibitors. shares compounds with LEDGF integ inh. TR-FRET LEDGF/p75-dependent HIV-1 integration, biochemical. inhibition, % at 3.7 µM. actives 36% (n = 2,000). AID 1053136; in the data active = inhibition above about 14%
Hits are given with their value. Compounds with a hit are over-represented: about 1.9% of the library has one in this group of screens. Cut-off read from the data, not from the text of the source, unless noted: active = inhibition above about 21%; inactive = the rest.

What do the screens show for `COc1ccc(CCNCc2ccncc2)cc1`?
NSD2 inh: inactive; UHRF1 MBD2 ctr: inactive; TDP2 inh: inactive; MBD2 inh: inactive; LEDGF integ inh: 14; IN multimer act: inactive; TR-FRET interf: inactive; IN-LEDGF confirm: inactive

Results for COC(=O)[C@H]1[C@H](CO)[C@H]2Cn3c(ccc(-c4ccncc4)c3=O)[C@@H]1N2CCc1ccccc1 ?
CASP6 VEID inh: inactive

What do the screens show for `Cn1cccc1/C=C1\C(=O)NC(=O)N(Cc2ccco2)C1=O`?
NSD2 inh: inactive; UHRF1 MBD2 ctr: 63.0; TDP2 inh: inactive; MBD2 inh: 19.9; LEDGF integ inh: 64.6; UHRF1 ctr MBD2: 30.4; MBD2 DBD conf: 13.7

How did COc1cc2c(cc1OC)-c1c(OC)c(OC)cc3c1[C@H](C2)N(C)CC3 do in these assays?
UHRF1 MBD2 ctr: 41.0; TDP2 inh: 73.9; MBD2 inh: 20.1; LEDGF integ inh: 26.4; CASP6 VEID inh: 58.4; UHRF1 ctr MBD2: inactive; MBD2 DBD conf: inactive; CASP1 counter: inactive; TDP2 inh conf: 55.9; IN multimer act: inactive; TR-FRET interf: inactive; IN-LEDGF confirm: 25.1

How did CCCN1[C@@H]2c3cccc(=O)n3C[C@H]1[C@H](CO)[C@H]2C(=O)N(C)C do in these assays?
CASP6 VEID inh: inactive

What do the screens show for `CCOc1ccc(-n2c(CC)nc3ccccc3c2=O)cc1`?
UHRF1 MBD2 ctr: inactive; TDP2 inh: inactive; MBD2 inh: inactive; LEDGF integ inh: 39; CASP6 VEID inh: inactive; IN multimer act: inactive; TR-FRET interf: inactive; IN-LEDGF confirm: inactive

How did O=C(Cc1ccccn1)N1CCCCN2[C@@H](CO)[C@H](c3ccc(C#Cc4ccccc4)cc3)[C@@H]2C1 do in these assays?
CASP6 VEID inh: inactive

What do the screens show for `COC(=O)[C@@H]1[C@@H](CO)[C@@H]2Cn3c(ccc(-c4cccc(OC)c4)c3=O)[C@H]1N2C(=O)c1cnccn1`?
CASP6 VEID inh: inactive

What do the screens show for `Cc1ccc2c(C)c3ccc4ccccc4c3c[n+]2c1`?
NSD2 inh: inactive; UHRF1 MBD2 ctr: 27.4; TDP2 inh: inactive; MBD2 inh: 72.1; LEDGF integ inh: inactive; CASP6 VEID inh: inactive; UHRF1 ctr MBD2: 43.1; MBD2 DBD conf: 83.0

Results for O=C(O)[C@@H]1[C@@H](CO)[C@@H]2Cn3c(ccc(-c4ccccc4)c3=O)[C@H]1N2S(=O)(=O)c1ccccc1F ?
CASP6 VEID inh: inactive

What do the screens show for `CN1C(=O)/C(=C/c2ccc(Cl)s2)C(=O)NC1=S`?
NSD2 inh: inactive; UHRF1 MBD2 ctr: inactive; TDP2 inh: inactive; MBD2 inh: inactive; LEDGF integ inh: inactive; CASP6 VEID inh: inactive

How did COC(=O)CC1(CC(=O)OC)C(=O)N(c2ccccc2)C(=O)N(c2ccccc2)C1=O do in these assays?
NSD2 inh: inactive; UHRF1 MBD2 ctr: inactive; TDP2 inh: inactive; MBD2 inh: 54.7; LEDGF integ inh: inactive; CASP6 VEID inh: inactive; UHRF1 ctr MBD2: inactive; MBD2 DBD conf: inactive

Results for CNc1ccc2nc3ccccc3[n+](C)c2c1 ?
NSD2 inh: 81.3; UHRF1 MBD2 ctr: inactive; TDP2 inh: 45.7; MBD2 inh: 14.6; LEDGF integ inh: inactive; CASP6 VEID inh: 95.0; UHRF1 ctr MBD2: inactive; MBD2 DBD conf: 19.5; TDP2 inh conf: 32.4

How did Nc1c(C(=O)NCC2CCCO2)c2nc3ccccc3nc2n1Cc1ccco1 (stereo not given) do in these assays?
NSD2 inh: inactive; UHRF1 MBD2 ctr: inactive; TDP2 inh: inactive; MBD2 inh: 16.7; LEDGF integ inh: inactive; CASP6 VEID inh: inactive; UHRF1 ctr MBD2: inactive; MBD2 DBD conf: inactive

What do the screens show for `COc1ccc(-c2n(-c3ccccn3)c3ccccc3[n+]2-c2ccccn2)cc1`?
UHRF1 MBD2 ctr: 30.7; TDP2 inh: inactive; MBD2 inh: 46.5; LEDGF integ inh: inactive; CASP6 VEID inh: inactive; UHRF1 ctr MBD2: 74.2; MBD2 DBD conf: 88.4

What do the screens show for `O=C1NC(=S)NC(=O)C1C1CCCCC1`?
NSD2 inh: inactive; UHRF1 MBD2 ctr: inactive; TDP2 inh: inactive; MBD2 inh: inactive; LEDGF integ inh: inactive; CASP6 VEID inh: inactive

What do the screens show for `O=C(Cc1ccccn1)N1CCCCN2[C@H](CO)[C@H](c3ccc(C#Cc4ccccc4)cc3)[C@H]2C1`?
CASP6 VEID inh: inactive

How did CN(C)Cc1c[nH]c2cc([N+](=O)[O-])ccc12 do in these assays?
NSD2 inh: inactive; UHRF1 MBD2 ctr: inactive; TDP2 inh: inactive; MBD2 inh: 18.6; LEDGF integ inh: inactive; CASP6 VEID inh: inactive; UHRF1 ctr MBD2: inactive; MBD2 DBD conf: inactive

How did CCOC(=O)Cn1cc(C=C2C(=O)N(C)C(=O)N(C)C2=O)c2ccccc21 do in these assays?
NSD2 inh: inactive; UHRF1 MBD2 ctr: inactive; TDP2 inh: inactive; MBD2 inh: inactive; LEDGF integ inh: inactive; CASP6 VEID inh: inactive

What do the screens show for `CCCNC(=O)c1c(N)n(Cc2ccco2)c2nc3ccccc3nc12`?
NSD2 inh: inactive

Results for COc1cc2c(ccc3c4cc(OC)c(OC)cc4c[n+](C)c23)cc1O ?
NSD2 inh: inactive; UHRF1 MBD2 ctr: 24.1; TDP2 inh: inactive; MBD2 inh: 88.1; LEDGF integ inh: inactive; CASP6 VEID inh: inactive; UHRF1 ctr MBD2: 56.3; MBD2 DBD conf: 99.6

How did CN1C(=O)/C(=C/C=C/c2ccco2)C(=O)NC1=S do in these assays?
UHRF1 MBD2 ctr: 72.2; TDP2 inh: inactive; MBD2 inh: 23.4; LEDGF integ inh: 60.1; CASP6 VEID inh: 76.0; UHRF1 ctr MBD2: 61.5; MBD2 DBD conf: 21.9

How did CCC1=Nc2cc(C(=O)N3CCC4(CC3)OCCO4)ccc2Sc2ccc(C)cc21 do in these assays?
NSD2 inh: inactive; UHRF1 MBD2 ctr: inactive; TDP2 inh: inactive; MBD2 inh: 21.5; LEDGF integ inh: inactive; CASP6 VEID inh: inactive; UHRF1 ctr MBD2: inactive; MBD2 DBD conf: inactive

What do the screens show for `Cc1ccccc1-c1ccc([C@@H]2[C@H]3CN(C(=O)Cc4ccccn4)CCCCN3[C@H]2CO)cc1`?
CASP6 VEID inh: inactive

High-throughput results: PubChem, several laboratories
